This note sets out measurements from ChEMBL document CHEMBL4024768, “Discovery and Optimization of Thiazolidinyl and Pyrrolidinyl Derivatives as Inhaled PDE4 Inhibitors for Respiratory Diseases” (J Med Chem, 2017).

Usually IC50 stands for the concentration that gives 50% inhibition. The Tmax is the time at which the peak concentration occurs. The ED50 is the dose at which the effect has come halfway, by size or by number of responders. Broadly, the MRT last is the average time that molecules of a dose stay in the body. A word on the inhibition in vivo: it is the percentage by which the read-out fell short of the control.

Calls of active or inactive are those of the source. The calls are words filed in the database; no cut-off is given here.

One data set deals with Plasma. As to the kind of experiment: Tlast in Sprague-Dawley rat plasma at 1 umol/kg, it administered as micronized powder measured up to 24 hrs post dose by electrospray LC-MS analysis. Format: ADME, cell-free. The settings on record: inhaled_or_intranasal. A digest of the protocol: (§1)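 Sprague-Dawley rats (250−400 g) dosed intratracheally with micronized dry powder blended with coarse lactose, delivered by insufflator under isoflurane anaesthesia. Blood collected in heparinized tubes and spun at 1200g for 15 min. Lung sampled at 0.25, 1, 2, 4, 8, 16 and 24 h, n = 3 per time point.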

The target of data set [1] is cGMP-inhibited 3',5'-cyclic phosphodiesterase 3A (Homo sapiens, UniProt Q14432). As to the kind of experiment: Inhibition of human recombinant PDE3A expressed insect sf9 cells by radiometric assay. Summed up:
(§2)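 Human recombinant PDEs expressed in Sf9 cells, except PDE6 purified from bovine retina. Radiometric two-step method, modified from Thompson and Appleman. Five concentrations in duplicate, starting at 30 μM with 1:10 serial dilution, 1% final DMSO.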

Data set [2] is described as follows: Tmax in Sprague-Dawley rat lung at 1 umol/kg, it administered as micronized powder measured up to 24 hrs post dose by electrospray LC-MS analysis. It counts as ADME, tissue-based. The settings on record: inhaled or intranasal. A digest of the protocol: as §1
In data set [3] the test system is Lung. As to the kind of experiment: Drug uptake in Sprague-Dawley rat lung at 1 umol/kg, it administered as micronized powder measured at 24 hrs post dose by electrospray LC-MS analysis. It counts as ADME, tissue-based. The settings on record: in vivo, inhaled_or_intranasal. A digest of the protocol:
as §1

For data set [4], the target named is cGMP-dependent 3',5'-cyclic phosphodiesterase (Homo sapiens, UniProt O00408). As to the kind of experiment: Inhibition of human recombinant PDE2A expressed insect sf9 cells by radiometric assay. Summed up: as §2
Chain of cGMP-dependent 3',5'-cyclic phosphodiesterase (O00408 whole entry): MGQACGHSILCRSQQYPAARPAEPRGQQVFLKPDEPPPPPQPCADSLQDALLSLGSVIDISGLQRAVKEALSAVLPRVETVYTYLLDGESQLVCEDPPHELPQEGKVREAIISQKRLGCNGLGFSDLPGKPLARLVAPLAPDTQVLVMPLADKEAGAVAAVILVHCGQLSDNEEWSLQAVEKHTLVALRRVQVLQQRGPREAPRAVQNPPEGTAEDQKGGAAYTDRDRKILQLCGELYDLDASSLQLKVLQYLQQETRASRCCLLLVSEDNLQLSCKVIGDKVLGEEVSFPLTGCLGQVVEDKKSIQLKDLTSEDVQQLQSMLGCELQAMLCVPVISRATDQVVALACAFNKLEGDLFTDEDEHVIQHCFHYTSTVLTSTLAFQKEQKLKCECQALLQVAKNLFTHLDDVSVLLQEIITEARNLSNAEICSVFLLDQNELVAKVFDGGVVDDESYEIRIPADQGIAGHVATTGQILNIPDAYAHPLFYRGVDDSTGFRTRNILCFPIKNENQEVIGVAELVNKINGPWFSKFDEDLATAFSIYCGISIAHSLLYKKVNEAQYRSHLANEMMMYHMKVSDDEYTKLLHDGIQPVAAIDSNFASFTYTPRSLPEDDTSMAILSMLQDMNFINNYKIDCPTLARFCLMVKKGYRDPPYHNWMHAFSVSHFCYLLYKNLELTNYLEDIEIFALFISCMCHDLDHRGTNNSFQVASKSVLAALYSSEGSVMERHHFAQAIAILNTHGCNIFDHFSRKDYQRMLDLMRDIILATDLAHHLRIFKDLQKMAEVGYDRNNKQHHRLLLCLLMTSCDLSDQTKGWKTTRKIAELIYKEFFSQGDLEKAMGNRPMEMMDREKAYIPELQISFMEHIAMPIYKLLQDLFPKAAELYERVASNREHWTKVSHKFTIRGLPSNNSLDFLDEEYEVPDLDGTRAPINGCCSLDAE
Data set [5] is described as follows: Inhibition of PDE4 in human PBMC assessed as reduction in LPS-induced TNFalpha release after 18 hrs by quantitative ELISA. On the technique in general: ELISA stands for enzyme-linked immunosorbent assay.
Data set [6] addresses T1, Sterol O-acyltransferase 1 (Rattus norvegicus) (UniProt O70536).
T1 sequence (whole entry): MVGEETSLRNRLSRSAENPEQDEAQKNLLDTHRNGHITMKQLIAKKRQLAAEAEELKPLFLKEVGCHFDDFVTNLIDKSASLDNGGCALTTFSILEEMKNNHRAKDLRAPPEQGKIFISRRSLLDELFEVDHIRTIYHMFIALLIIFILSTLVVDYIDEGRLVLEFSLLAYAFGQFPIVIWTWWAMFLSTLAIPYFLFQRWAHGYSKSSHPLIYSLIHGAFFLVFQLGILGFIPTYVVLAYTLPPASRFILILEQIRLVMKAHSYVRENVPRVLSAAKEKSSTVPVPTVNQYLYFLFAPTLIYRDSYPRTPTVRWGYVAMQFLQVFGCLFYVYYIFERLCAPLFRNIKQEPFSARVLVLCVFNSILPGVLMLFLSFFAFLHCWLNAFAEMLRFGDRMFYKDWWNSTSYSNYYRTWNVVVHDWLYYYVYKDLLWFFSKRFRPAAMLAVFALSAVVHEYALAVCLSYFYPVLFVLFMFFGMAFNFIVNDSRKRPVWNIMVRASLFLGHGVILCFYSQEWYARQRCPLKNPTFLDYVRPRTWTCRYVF
In words: Binding affinity to rat hepatic Acyl CoA-cholesterol acyltransferase at 1 uM. A digest of the protocol:
(§3)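 Off-target screening panel of about 400 receptors, enzymes and ion channels, run at 1 μM. Result expressed as % binding.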

In data set [7] the test system is Rattus norvegicus. As to the kind of experiment: Anti-inflammatory activity in OVA-induced airway inflammation Brown Norway rat model assessed inhibition of eosinophils recruitment in bronchoalveolar lavage fluid administered intratracheally as powder formulation 2 hrs before aerosolized OVA challenge measured at 24 hrs post aerosolized OVA challenge. Format: functional. The settings on record: for ED50: inhaled or nasal. A digest of the protocol: (§4)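 Male Brown Norway rats sensitized i.p. with OVA (1 mg/rat) plus Al(OH)3 (100 mg/rat) in saline on 3 consecutive days. Challenged 2–3 weeks later with nose-only 1% OVA aerosol for 30 min. Lactose-blended dry powder (10 mg/kg total powder) insufflated intratracheally; dose taken from needle weight difference. BAL with 3 × 4 mL HBSS/EDTA/HEPES at 24 h; total and differential counts by automated counter. ED50 from fitted dose–response curve.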

Data set [8] concerns the target High affinity cGMP-specific 3',5'-cyclic phosphodiesterase 9A (Homo sapiens, UniProt O76083). As to the kind of experiment: Inhibition of human recombinant PDE9A2 expressed insect sf9 cells by radiometric assay. Summed up: as §2
Data set [9] deals with Lung. In words: Tlast in Sprague-Dawley rat lung at 1 umol/kg, it administered as micronized powder measured up to 24 hrs post dose by electrospray LC-MS analysis. Format: ADME, tissue-based. The settings on record: in vivo, inhaled_or_intranasal. Summed up:
as §1

Data set [10] in a line: Tmax in Sprague-Dawley rat plasma at 1 umol/kg, it administered as micronized powder measured up to 24 hrs post dose by electrospray LC-MS analysis. It counts as ADME, cell-free. The settings on record: inhaled or intranasal. A digest of the protocol:
as §1

Data set [11] is described as follows: Metabolic stability in human plasma assessed as compound remaining at 1 uM measured after 60 mins in presence of NADPH by LC-MS/MS analysis. Format: ADME, cell-free. The settings on record: read-out: Stability.
A short description of data set [12]: Drug metabolism in human hepatocytes assessed as (S)-1-(3-(dimethylcarbamoyl)phenylsulfonyl)pyrrolidine-2-carboxylic acid metabolite formation at 10 uM after 60 mins by LC-MS/MS analysis. It counts as ADME, cell-based, Hepatocyte. The settings on record: 1 h. Summed up:
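Pooled mixed-sex cryopreserved human hepatocytes (1 million cells/mL) in Leibovitz L-15 at 37 °C, compound at 10 μM in duplicate. Sampled at 0 and 60 min. Protein-free supernatant evaporated under nitrogen, reconstituted in mobile phase and analysed by LC−MS/MS. Cell-free medium incubation for 60 min as control.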

Data set [13] is described as follows: MRTlast in Sprague-Dawley rat lung at 1 umol/kg, it administered as micronized powder measured up to 24 hrs post dose by electrospray LC-MS analysis. Format: ADME, tissue-based. The settings on record: inhaled or intranasal. A digest of the protocol:
as §1

Data set [14] can be described thus: Inhibition of bovine retina PDE6 expressed insect sf9 cells by radiometric assay. Also on record: species or system Bos taurus.
For data set [15], the target named is High affinity cAMP-specific and IBMX-insensitive 3',5'-cyclic phosphodiesterase 8A (Homo sapiens, UniProt O60658). As to the kind of experiment: Inhibition of human recombinant PDE8A1 expressed insect sf9 cells by radiometric assay. A digest of the protocol:
as §2

In data set [16] the test system is Rattus norvegicus. In words: Anti-inflammatory activity in OVA-induced airway inflammation Brown Norway rat model assessed inhibition of eosinophils recruitment in bronchoalveolar lavage fluid at 0.1 umol/kg administered intratracheally as powder formulation 2 hrs before aerosolized OVA challenge measured at 24 hrs post aerosolized OVA challenge. It counts as functional. The following applies: inhaled or nasal. Summed up: as §4

The target of another data set is Cytochrome P450 2C19 (Homo sapiens, UniProt P33261). As to the kind of experiment: Binding affinity to human liver microsomes CYP2C19 at 1 uM. It counts as ADME. A digest of the protocol: as §3
Chain of Cytochrome P450 2C19 (P33261 whole entry): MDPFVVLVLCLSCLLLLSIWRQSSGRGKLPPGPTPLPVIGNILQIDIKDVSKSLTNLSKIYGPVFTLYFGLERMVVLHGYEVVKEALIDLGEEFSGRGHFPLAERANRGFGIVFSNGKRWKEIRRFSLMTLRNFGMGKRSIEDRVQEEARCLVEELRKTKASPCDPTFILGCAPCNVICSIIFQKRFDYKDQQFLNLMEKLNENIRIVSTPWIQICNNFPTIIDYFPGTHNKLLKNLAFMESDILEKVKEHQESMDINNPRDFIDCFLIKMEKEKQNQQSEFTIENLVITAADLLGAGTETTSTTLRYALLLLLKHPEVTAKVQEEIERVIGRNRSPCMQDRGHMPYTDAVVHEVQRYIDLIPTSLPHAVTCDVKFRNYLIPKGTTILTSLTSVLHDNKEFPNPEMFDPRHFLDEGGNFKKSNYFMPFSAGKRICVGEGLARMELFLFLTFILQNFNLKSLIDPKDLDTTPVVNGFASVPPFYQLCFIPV
In general terms: Microsomes from liver hold many membrane-bound enzymes, among them those of drug oxidation.

For data set [17], the system named is Rattus norvegicus. In words: Anti-inflammatory activity in OVA-induced airway inflammation Brown Norway rat model assessed inhibition of inflammatory cell infiltration in bronchoalveolar lavage fluid at 1 umol/kg administered intratracheally as powder formulation 2 hrs before aerosolized OVA challenge measured at 24 hrs post aerosolized OVA challenge. It counts as functional. Summed up: as §4

Data set [18] is filed under the species Rattus norvegicus. In words: Binding affinity to rat imidazoline I2 receptor. Summed up: as §3

Chain of High affinity cGMP-specific 3',5'-cyclic phosphodiesterase 9A (O76083 whole entry): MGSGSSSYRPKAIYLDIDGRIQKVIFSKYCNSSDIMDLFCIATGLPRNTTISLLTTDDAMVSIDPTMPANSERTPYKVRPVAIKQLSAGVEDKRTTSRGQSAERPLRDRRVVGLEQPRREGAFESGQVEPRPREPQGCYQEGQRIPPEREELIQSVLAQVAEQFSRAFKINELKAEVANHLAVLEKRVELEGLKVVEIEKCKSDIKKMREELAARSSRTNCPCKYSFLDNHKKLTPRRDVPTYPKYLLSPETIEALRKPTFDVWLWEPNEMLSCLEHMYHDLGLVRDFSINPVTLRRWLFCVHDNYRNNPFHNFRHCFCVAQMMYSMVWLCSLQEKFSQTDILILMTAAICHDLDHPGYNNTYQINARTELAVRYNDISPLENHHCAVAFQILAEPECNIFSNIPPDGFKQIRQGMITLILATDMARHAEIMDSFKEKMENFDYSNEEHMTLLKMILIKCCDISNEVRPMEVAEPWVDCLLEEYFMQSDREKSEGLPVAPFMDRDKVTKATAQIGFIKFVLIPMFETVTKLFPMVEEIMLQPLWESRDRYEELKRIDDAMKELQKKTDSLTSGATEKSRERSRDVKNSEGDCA
Chain of High affinity cAMP-specific and IBMX-insensitive 3',5'-cyclic phosphodiesterase 8A (O60658 whole entry): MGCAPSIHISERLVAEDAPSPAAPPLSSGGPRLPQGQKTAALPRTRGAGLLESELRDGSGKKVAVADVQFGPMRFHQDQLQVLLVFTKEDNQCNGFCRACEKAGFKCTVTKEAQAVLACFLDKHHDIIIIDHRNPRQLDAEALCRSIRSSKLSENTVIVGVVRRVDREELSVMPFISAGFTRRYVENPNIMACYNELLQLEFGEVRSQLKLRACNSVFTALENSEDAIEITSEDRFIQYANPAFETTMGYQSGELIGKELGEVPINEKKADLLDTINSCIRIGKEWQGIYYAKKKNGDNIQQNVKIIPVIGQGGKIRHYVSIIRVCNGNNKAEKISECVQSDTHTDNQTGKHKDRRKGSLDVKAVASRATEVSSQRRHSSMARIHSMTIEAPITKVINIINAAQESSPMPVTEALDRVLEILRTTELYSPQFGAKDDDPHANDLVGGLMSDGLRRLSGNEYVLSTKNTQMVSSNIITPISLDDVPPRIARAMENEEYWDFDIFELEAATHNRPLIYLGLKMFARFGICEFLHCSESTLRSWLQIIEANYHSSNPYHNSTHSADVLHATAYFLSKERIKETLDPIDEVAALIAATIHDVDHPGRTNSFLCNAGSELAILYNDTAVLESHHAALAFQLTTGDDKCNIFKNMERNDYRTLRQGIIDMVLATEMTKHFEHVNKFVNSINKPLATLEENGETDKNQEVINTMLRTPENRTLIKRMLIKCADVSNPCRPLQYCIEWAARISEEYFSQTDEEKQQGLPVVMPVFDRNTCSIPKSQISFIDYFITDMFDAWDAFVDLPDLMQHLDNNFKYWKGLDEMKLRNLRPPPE
Chain of cGMP-inhibited 3',5'-cyclic phosphodiesterase 3A (Q14432 whole entry): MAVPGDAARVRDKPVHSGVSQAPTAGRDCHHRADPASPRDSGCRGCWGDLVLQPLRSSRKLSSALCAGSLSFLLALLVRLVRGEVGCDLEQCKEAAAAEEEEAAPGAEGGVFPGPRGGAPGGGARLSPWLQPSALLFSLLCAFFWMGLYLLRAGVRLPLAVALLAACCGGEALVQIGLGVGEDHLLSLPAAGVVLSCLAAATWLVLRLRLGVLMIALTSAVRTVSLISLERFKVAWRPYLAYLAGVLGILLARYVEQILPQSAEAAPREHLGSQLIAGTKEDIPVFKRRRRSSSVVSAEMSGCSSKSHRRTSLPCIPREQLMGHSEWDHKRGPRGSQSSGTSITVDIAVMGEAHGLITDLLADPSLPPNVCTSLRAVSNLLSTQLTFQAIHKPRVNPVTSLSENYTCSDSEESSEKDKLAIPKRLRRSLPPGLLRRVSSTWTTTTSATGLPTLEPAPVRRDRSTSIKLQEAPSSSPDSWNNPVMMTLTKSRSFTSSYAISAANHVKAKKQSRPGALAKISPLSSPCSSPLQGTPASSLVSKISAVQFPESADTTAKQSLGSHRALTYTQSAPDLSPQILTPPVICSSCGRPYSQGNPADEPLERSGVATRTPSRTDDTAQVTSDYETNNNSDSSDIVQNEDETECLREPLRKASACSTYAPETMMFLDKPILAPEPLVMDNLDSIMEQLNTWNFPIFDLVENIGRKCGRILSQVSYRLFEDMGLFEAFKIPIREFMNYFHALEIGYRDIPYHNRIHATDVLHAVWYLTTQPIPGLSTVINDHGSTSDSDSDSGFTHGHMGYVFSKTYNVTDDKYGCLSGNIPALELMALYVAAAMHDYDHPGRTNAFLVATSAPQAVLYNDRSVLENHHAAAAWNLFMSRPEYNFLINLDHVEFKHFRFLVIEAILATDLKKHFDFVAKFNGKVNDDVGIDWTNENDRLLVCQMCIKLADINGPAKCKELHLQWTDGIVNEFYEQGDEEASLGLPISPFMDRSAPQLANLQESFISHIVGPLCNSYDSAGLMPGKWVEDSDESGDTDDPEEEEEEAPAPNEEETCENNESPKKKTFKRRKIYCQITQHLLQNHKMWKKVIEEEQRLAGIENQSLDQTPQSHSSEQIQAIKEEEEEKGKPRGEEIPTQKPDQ

Turning to `CN(C)C(=O)c1cccc(S(=O)(=O)N2CCC[C@H]2C(=O)O[C@@H](Cc2c(Cl)c[n+]([O-])cc2Cl)c2ccc(OC(F)F)c(OCC3CC3)c2)c1` (relative stereo), the Tlast stood at 8 h with Plasma and 24 h in the data set with Lung [9]. The IC50 was over 30 µM in data set [1]; over 30 µM in data set [4]; 0.032 nM in data set [5]; over 30 µM in data set [8]; over 30 µM in [14]; 17 µM in [15]. In addition, the Tmax in [2] and in [10] was 4.98 min throughout. The compound also returned a Drug uptake in the data set with Lung [3] of 0.128 nmol/g. Moreover, the Activity in data set [6] stood at 50%. In addition, the inhibition entry in the data set on Rattus norvegicus [7] is “Dose-dependent effect”. Also, in the data set on Rattus norvegicus [7], it took a dose of 0.1 µmol/kg to reach the 50% effect level (ED50). Further, in [11], the remaining at 1 h, 1 µM was 108%. The Drug metabolism result in data set [12] was “Metabolite_Notdetected”. Further, the MRT last at 24 h in data set [13] was 271 min.

As to `CN(C)C(=O)c1cccc(S(=O)(=O)N2CCS[C@H]2C(=O)O[C@@H](Cc2c(Cl)c[n+]([O-])cc2Cl)c2ccc(OC(F)F)c(OCC3CC3)c2)c1`, the Tlast with Plasma amounted to 8 h; in the data set with Lung [9] it was 24 h. In addition, the IC50 in [1] was 6.21 µM; in data set [4], over 30 µM; in [5], 0.019 nM; in data set [8], over 30 µM; in [14], 5.78 µM; in data set [15], 3.56 µM. Also, the results for the Tmax in [2] and in data set [10] were 15 min and 4.98 min, respectively. Also, the Drug uptake in the data set on Lung [3] came out at 0.22 nmol/g. The compound further had an inhibition in vivo at 0.1 µmol/kg in the data set on Rattus norvegicus [16] of 50%. In addition, the figures for the Activity at Cytochrome P450 2C19 and in the data set listed under Rattus norvegicus [18] were 69% and 60%, respectively. Besides, the inhibition result in the data set with Rattus norvegicus [17] is “Active”. Besides, the inhibition result with Rattus norvegicus [7] was “Dose-dependent effect”. Moreover, it took a dose of 0.04 µmol/kg to reach the 50% effect level with Rattus norvegicus [7] (ED50). In data set [11], the remaining at 1 h, 1 µM was 98%. Also, the mean residence time (MRT last) at 24 h in data set [13] worked out at 334 min.
